Assay results of several laboratories.
Target: 3-phosphoinositide-dependent protein kinase 1 (PDPK1, Homo sapiens, UniProt O15530)
One construct used (O15530 1-556): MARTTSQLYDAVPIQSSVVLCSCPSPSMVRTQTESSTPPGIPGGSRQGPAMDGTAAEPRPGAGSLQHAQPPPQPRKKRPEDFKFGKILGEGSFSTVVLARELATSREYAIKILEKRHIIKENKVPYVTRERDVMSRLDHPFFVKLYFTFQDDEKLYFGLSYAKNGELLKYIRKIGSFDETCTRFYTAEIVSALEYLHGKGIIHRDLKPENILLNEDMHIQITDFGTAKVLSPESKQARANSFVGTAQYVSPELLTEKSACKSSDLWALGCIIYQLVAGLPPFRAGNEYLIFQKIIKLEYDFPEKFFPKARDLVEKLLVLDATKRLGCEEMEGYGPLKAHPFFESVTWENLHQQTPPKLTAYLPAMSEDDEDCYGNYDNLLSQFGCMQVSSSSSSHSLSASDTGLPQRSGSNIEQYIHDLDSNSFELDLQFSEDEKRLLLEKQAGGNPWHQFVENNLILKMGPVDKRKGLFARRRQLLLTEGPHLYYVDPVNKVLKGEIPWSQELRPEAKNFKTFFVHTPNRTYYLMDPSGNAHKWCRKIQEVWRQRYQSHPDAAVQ

| SMILES | test | conditions | endpoint | value |
| --- | --- | --- | --- | --- |
| CS(=O)(=O)CCNCc1ccc(-c2ccc3ncnc(Nc4ccc(OCc5cccc(F)c5)c(Cl)c4)c3c2)o1 | cell-free assay | 0.5 µM | remaining signal | 86.4% |
| O=C(O)c1cc(-c2ccc(C3CCNCC3)cc2)c2ccc(-c3ccc(C(F)(F)F)cc3)cc2c1 | cell-free assay, competition with immobilised ligand | 1 µM | remaining binding | 100% |
| Cc1ccc(C(=O)Nc2ccc(CN3CCN(C)CC3)c(C(F)(F)F)c2)cc1C#Cc1cnc2cccnn12 | enzyme activity, inhibitor | 23.5 nM | remaining activity | 94% |
| CCCOc1ccc(OC)c(F)c1C(=O)c1ccc(C(=O)N[C@@H]2CNC[C@H]2NC(=O)c2ccc3[nH]ncc3c2)cc1 | enzyme activity, inhibitor | 10 µM | remaining activity | 102% |
| COCCOc1nc(-c2ccc(Cl)nc2)nc2c1CN(C(=O)c1ncn3ccccc13)CC2 | cell-free assay, competition with immobilised ligand | 0.1 µM | remaining binding | 90% |
| Cc1sc(C(=O)NC2COC2)cc1-n1cc(NC(=O)Nc2c(F)cccc2Cl)cn1 | enzyme activity, inhibitor | 10 µM | remaining activity | 99.2% |
| Cc1ccc(C(=O)NCc2ccsc2)cc1C#Cc1cn(C(C)C)c2ncnc(N)c12 | enzyme activity, inhibitor | 1 µM | activity vs control | 98% |
| CC(C)(C)c1nc(-c2cccc(NS(=O)(=O)c3c(F)cccc3F)c2F)c(-c2ccnc(N)n2)s1 | enzyme activity, inhibitor, radiometric | 1 µM | remaining activity | 94% |
| CC(C)CC(=O)N1CCc2nc(-c3ccc(Br)cc3)nc(N(C)Cc3ccccc3)c2C1 | cell-free assay, competition with immobilised ligand | 0.1 µM | remaining binding | 100% |
| Nc1nc(NC2CCCCC2)sc1C(=O)c1ccccc1 | enzyme activity, inhibitor | 10 µM | remaining activity | 106% |
| CNC(=O)c1ccc(Nc2ncc(C(F)(F)F)c(NCc3nccnc3N(C)S(C)(=O)=O)n2)cc1 | cell-free assay, competition with immobilised ligand | 0.1 µM | remaining binding | 81% |
| FC(F)c1nc2ccccc2n1-c1nc(N2CCOCC2)nc(N2CCOCC2)n1 | enzyme activity, inhibitor | 10 µM | remaining activity | 92% |
| CNC(=O)Nc1ccc2c(c1)[C@@]1(CC2)OC(=O)N(CC(=O)N(Cc2ccc(F)cc2)[C@@H](C)C(F)(F)F)C1=O | cell-free assay, competition with immobilised ligand | 1 µM | remaining binding | 85% |
| O=C1Nc2ccc(Cl)cc2C1=Cc1cc(Cl)c(O)c(Cl)c1 | cell-free assay | 0.5 µM | remaining signal | 103% |
| Nc1nc(Nc2ccccc2)sc1C(=O)c1c(F)cccc1F | enzyme activity, inhibitor | 10 µM | remaining activity | 65% |
| c1ccc(N2CCN(Cc3nc4ccccc4[nH]3)CC2)nc1 | binding, competition with immobilised ligand | 1 µM | remaining binding | 89% |
| O=C1NC(=O)c2cc(Nc3ccc(F)cc3)c(Nc3ccc(F)cc3)cc21 | cell-free assay | 0.5 µM | remaining signal | 102% |
| CN(C)C1CCN(CC#Cc2nn(C3CCCC3)c3nc(NCc4ccccc4)ncc23)C1 (stereo not shown) | enzyme activity, inhibitor, FRET | 1 µM | inhibition | 4% |
| COc1cc(Nc2cnc(C#N)c(O[C@H](C)CN(C)C)n2)ncc1-c1cnn(C)c1 | enzyme activity, inhibitor, radiometric | 10 µM | remaining activity | 76% |
| CC(C)(C)c1nc2c3cc[nH]c(=O)c3c3cc(F)ccc3c2[nH]1 | cell-free assay | 0.5 µM | remaining signal | 27% |
| O=C(Nc1cnn(-c2csc(C(=O)NC3COC3)c2)c1)Nc1ccccc1Cl | enzyme activity, inhibitor | 5 µM | remaining activity | 101% |
| O=C1NC(c2ccccn2)Sc2ccccc21 (stereo not shown) | cell-free assay, competition with immobilised ligand | 1 µM | remaining binding | 97% |
| N#CCCc1ccc2c(c1)-c1[nH]c3ccc([N+](=O)[O-])cc3c1CC(=O)N2 | cell-free assay | 0.5 µM | remaining signal | 79.8% |
| O=C(O)[C@@H]1[C@@H](Cn2nnc3ccccc3c2=O)CC[C@H]1C(=O)c1ccc(OCCC2CCOCC2)cc1 | cell-free assay, competition with immobilised ligand | 1 µM | remaining binding | 80% |
| Cc1cc(NC(=O)c2cccc3cc(-c4cccc5[nH]nc(N)c45)ccc23)ccc1F | enzyme activity, inhibitor | 0.1 µM | activity vs control | 101% |
